Source: ChEMBL document CHEMBL5303300, “EUbOPEN Chemogenomics Library - Multiplex” (2023)
“And” between values parts separate entries of the source, which are not always exact repeats. Identical values can stand only once.

Legend:
[1] = tested on: HEK-293T; test: Multiplex assay against HEK293T; assay type: toxicity, cell-based; conditions: human, number of replicates 2
Method in brief: (§1)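 With compound added, live cells were imaged on a CQ1 microscope at 37°C and 5% CO2; staining with Hoechst33342, BioTracker Green Microtubule Cytoskeleton Dye, MitoTracker Red and Annexin V Alexa Fluor 680 had been done at seeding. The CellPathfinder machine-learning gating scheme split cells into Hoechst high-intensity objects or normal cells, normal cells into healthy, pyknosed or fragmented nuclei, and pyknosed cells into mitotic or apoptotic. The tubulin, mitochondrial-mass and membrane-permeability phenotypes are per cents of healthy-nucleus cells.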

[2] = tested on: U2OS; test: Multiplex assay against U2OS; assay type: toxicity, cell-based; conditions: human, number of replicates 2; method in brief: as §1
[3] = 24 h, 1 µM, compound concentration 1 uM
[4] = 24 h, 10 µM, compound concentration 10 uM
[5] = 48 h, 1 µM, compound concentration 1 uM
[6] = 48 h, 10 µM, compound concentration 10 uM
[7] = 12 h, 1 µM, compound concentration 1 uM
[8] = 12 h, 10 µM, compound concentration 10 uM

CCc1ncnc(N2CCN(C(C)=O)CC2)c1C#Cc1ccc(N)nc1.Cl.Cl
Population Normal (%) [1, 3]: 84% and 76%
Population Pyknosed Nuclei (%) [1, 3]: 12% and 14%
Population Tubulin-Different-Phenotype (%) [1, 3]: 68% and 67%
Total Cell Count [1, 3]: 305 and 394
Population Apoptotic (%) [1, 4]: 72% and 60%
Population Fragmented Nuclei (%) [1, 4]: 3% and 6%
Population Healthy Nuclei (%) [1, 4]: 78% and 74%
Population Hoechst High Intensity Objects (%) [1, 4]: 14%
Population Membrane Permeable-Phenotype (%) [1, 4]: 2% and 1%
Population Mitochondria Different-Phenotype (%) [1, 4]: 57% and 64%
Population Mitotic Cells (%) [1, 4]: 27% and 39%
Population Normal (%) [1, 4]: 85%
Population Pyknosed Nuclei (%) [1, 4]: 18%
Population Tubulin-Different-Phenotype (%) [1, 4]: 79% and 82%
Total Cell Count [1, 4]: 233 and 255
Population Apoptotic (%) [1, 5]: 71% and 74%
Population Fragmented Nuclei (%) [1, 5]: 14% and 9%
Population Healthy Nuclei (%) [1, 5]: 63% and 76%
Population Hoechst High Intensity Objects (%) [1, 5]: 20% and 31%
Population Membrane Permeable-Phenotype (%) [1, 5]: 1% and 3%
Population Mitochondria Different-Phenotype (%) [1, 5]: 37% and 25%
Population Mitotic Cells (%) [1, 5]: 28% and 25%
Population Normal (%) [1, 5]: 79% and 68%
Population Pyknosed Nuclei (%) [1, 5]: 21% and 14%
Population Tubulin-Different-Phenotype (%) [1, 5]: 72% and 67%
Total Cell Count [1, 5]: 307 and 445
Population Apoptotic (%) [1, 6]: 65% and 57%
Population Fragmented Nuclei (%) [1, 6]: 7%
Population Healthy Nuclei (%) [1, 6]: 72% and 73%
Population Hoechst High Intensity Objects (%) [1, 6]: 23% and 14%
Population Membrane Permeable-Phenotype (%) [1, 6]: 0%
Population Mitochondria Different-Phenotype (%) [1, 6]: 46% and 63%
Population Mitotic Cells (%) [1, 6]: 34% and 42%
Population Normal (%) [1, 6]: 76% and 85%
Population Pyknosed Nuclei (%) [1, 6]: 20% and 19%
Population Tubulin-Different-Phenotype (%) [1, 6]: 80% and 73%
Total Cell Count [1, 6]: 260 and 244
Population Apoptotic (%) [2, 7]: 100% and 70%
Population Fragmented Nuclei (%) [2, 7]: 19% and 10%
Population Healthy Nuclei (%) [2, 7]: 69% and 80%
Population Hoechst High Intensity Objects (%) [2, 7]: 0%
Population Membrane Permeable-Phenotype (%) [2, 7]: 0%
Population Mitochondria Different-Phenotype (%) [2, 7]: 0%
Population Normal (%) [2, 7]: 100%
Population Pyknosed Nuclei (%) [2, 7]: 11% and 9%
Population Tubulin-Different-Phenotype (%) [2, 7]: 55% and 90%
Population Apoptotic (%) [2, 8]: 50% and 55%
Population Fragmented Nuclei (%) [2, 8]: 18% and 10%
Population Healthy Nuclei (%) [2, 8]: 72%
Population Hoechst High Intensity Objects (%) [2, 8]: 0%
Population Membrane Permeable-Phenotype (%) [2, 8]: 4% and 3%
Population Mitochondria Different-Phenotype (%) [2, 8]: 2% and 4%
Population Mitotic Cells (%) [2, 8]: 50% and 44%
Population Normal (%) [2, 8]: 100% and 99%
Population Pyknosed Nuclei (%) [2, 8]: 9% and 17%
Population Tubulin-Different-Phenotype (%) [2, 8]: 87% and 58%
Population Apoptotic (%) [2, 3]: 55% and 56%
Population Fragmented Nuclei (%) [2, 3]: 9% and 7%
Population Healthy Nuclei (%) [2, 3]: 75% and 82%
Population Hoechst High Intensity Objects (%) [2, 3]: 0%
Population Membrane Permeable-Phenotype (%) [2, 3]: 2% and 0%
Population Mitochondria Different-Phenotype (%) [2, 3]: 2% and 0%
Population Mitotic Cells (%) [2, 3]: 44% and 43%
Population Normal (%) [2, 3]: 100% and 99%
Population Pyknosed Nuclei (%) [2, 3]: 14% and 10%
Population Tubulin-Different-Phenotype (%) [2, 3]: 72% and 90%
Population Apoptotic (%) [2, 4]: 40% and 73%
Population Fragmented Nuclei (%) [2, 4]: 16% and 12%
Population Healthy Nuclei (%) [2, 4]: 67% and 71%
Population Hoechst High Intensity Objects (%) [2, 4]: 0%
Population Membrane Permeable-Phenotype (%) [2, 4]: 4% and 2%
Population Mitochondria Different-Phenotype (%) [2, 4]: 2% and 5%
Population Mitotic Cells (%) [2, 4]: 60% and 26%
Population Normal (%) [2, 4]: 100% and 99%
Population Pyknosed Nuclei (%) [2, 4]: 16%
Population Tubulin-Different-Phenotype (%) [2, 4]: 88% and 60%
Population Apoptotic (%) [2, 5]: 77% and 69%
Population Healthy Nuclei (%) [2, 5]: 72% and 82%
Population Hoechst High Intensity Objects (%) [2, 5]: 0%
Population Membrane Permeable-Phenotype (%) [2, 5]: 0% and 2%
Population Mitochondria Different-Phenotype (%) [2, 5]: 0%
Population Mitotic Cells (%) [2, 5]: 22% and 30%
Population Normal (%) [2, 5]: 100%
Population Pyknosed Nuclei (%) [2, 5]: 12% and 13%
Population Tubulin-Different-Phenotype (%) [2, 5]: 75% and 93%
Population Apoptotic (%) [2, 6]: 70% and 84%
Population Fragmented Nuclei (%) [2, 6]: 16% and 6%
Population Healthy Nuclei (%) [2, 6]: 32% and 66%
Population Hoechst High Intensity Objects (%) [2, 6]: 0%
Population Membrane Permeable-Phenotype (%) [2, 6]: 5% and 4%
Population Mitochondria Different-Phenotype (%) [2, 6]: 5% and 8%
Population Mitotic Cells (%) [2, 6]: 30% and 15%
Population Normal (%) [2, 6]: 100%
Population Pyknosed Nuclei (%) [2, 6]: 50% and 27%
Population Tubulin-Different-Phenotype (%) [2, 6]: 89% and 72%
